Read-outs that look alike come from different tables or passages of the source. One block for each molecule: values may come before it. Where a SMILES comes first, the peptide text is derived from it. [ ]: non-standard residue; d: D form. The star is where a group is joined. FITC = O=C1OC2(c3ccc(O)cc3Oc3cc(O)ccc32)c2ccc(NC(=S)*)cc21; pY = N[C@@H](Cc1ccc(OP(=O)(O)O)cc1)C(=O)O; Ahx = NCCCCCC(=O)O
Key:
[1] = target: T1, Shc SH2 domain (Homo sapiens, UniProt P29353); assay: Fluorescence anisotropy competition assay using peptide 8 as reference peptide; type: binding
T1 sequence (P29353 488-579 limits assumed): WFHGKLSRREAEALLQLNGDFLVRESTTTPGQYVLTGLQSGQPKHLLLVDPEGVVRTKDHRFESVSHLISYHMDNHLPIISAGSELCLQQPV

[2] = target: T1, Shc SH2 domain; assay: Steady state; type: binding; conditions: for Kd ± s.d.: Table 1, FITC-labelled peptides, n.b. = no binding
Method in brief: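 Direct titration: 5 nM N-terminal fluorescein-labelled peptide in 1× BS with 10% (v/v) DMSO, with Shc protein serially diluted in from a 100 μM starting concentration. Excitation at 485 nm and parallel/perpendicular emission at 535 nm. Kd comes from fitting anisotropy against protein concentration to a single-site quadratic binding model, corrected for the bound/free fluorescence intensity ratio.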

[3] = target: T2, Shc SH2 domain protein (UniProt P29353); assay: fluorescence polarisation
T2 sequence: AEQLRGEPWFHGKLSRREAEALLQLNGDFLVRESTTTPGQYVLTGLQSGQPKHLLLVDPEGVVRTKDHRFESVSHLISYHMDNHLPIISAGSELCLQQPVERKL

[4] = target: FITC-NH-(CH2)2-CO-L-pY-Q-G-L-S-amide; assay: fluorescence polarisation
[5] = target: FITC-NH-(CH2)2-CO-pY-Q-G-L-S-amide; assay: fluorescence polarisation
[6] = target: FITC-NH-(CH2)3-CO-L-pY-Q-G-L-S-amide; assay: fluorescence polarisation
[7] = target: FITC-NH-(CH2)3-CO-pY-Q-G-L-S-amide; assay: fluorescence polarisation
[8] = target: FITC-NH-(CH2)4-CO-L-pY-Q-G-L-S-amide; assay: fluorescence polarisation
[9] = target: FITC-NH-(CH2)4-CO-pY-Q-G-L-S-amide; assay: fluorescence polarisation
[10] = target: FITC-NH-(CH2)5-CO-pY-Q-G-L-S-amide; assay: fluorescence polarisation
[11] = target: FITC-pY-Q-G-L-S-amide; assay: fluorescence polarisation
[12] = target: T2, Shc SH2 domain protein; assay: fluorescence polarisation; remark: listed apart in the source

Molecule: CC(=O)N[C@@H](Cc1ccc(OP(=O)(O)O)cc1)C(=O)N[C@@H](CCC(N)=O)C(=O)NCC(=O)N[C@@H](CC(C)C)C(=O)N[C@@H](CO)C(N)=O [Ac-pY-Q-G-L-S-amide] (HELM PEPTIDE1{[ac].[O=C([C@H](Cc1ccc(OP(=O)(O)O)cc1)N[*:1])[*:2]].Q.G.L.S.[am]}$$$$V2.0)
IC50 [1]: 112.5 ± 0.7 µM
Shc SH2 domain binding affinity relative to parent Gly-containing peptide 45 ([1]; relative to 45 (IC50 = 248 μM)): approximate doubling of binding affinity

Molecule: CC(=O)N[C@@H](Cc1ccc(OP(=O)(O)O)cc1)C(=O)N[C@@H](CCC(N)=O)C(=O)NCC(N)=O [Ac-pY-Q-G-amide] (HELM PEPTIDE1{[ac].[O=C([C@H](Cc1ccc(OP(=O)(O)O)cc1)N[*:1])[*:2]].Q.G.[am]}$$$$V2.0)
IC50 [1]: > 500 µM

Molecule: CC(C)C[C@H](NC(=O)CNC(=O)[C@H](CCC(N)=O)NC(=O)[C@H](Cc1ccc(OP(=O)(O)O)cc1)NC(=O)[C@H](CC(C)C)NC(=S)Nc1ccc2c(c1)C(=O)OC21c2ccc(O)cc2Oc2cc(O)ccc21)C(=O)N[C@@H](CO)C(N)=O [compound 3, FITC-L-pY-Q-G-L-S-amide] (HELM PEPTIDE1{[O=C1OC2(c3ccc(O)cc3Oc3cc(O)ccc32)c2ccc(NC(=S)[*:2])cc21].L.[O=C([C@H](Cc1ccc(OP(=O)(O)O)cc1)N[*:1])[*:2]].Q.G.L.S.[am]}$$$$V2.0)
Kd ([2]; FITC-containing peptides): complete loss of binding affinity
Kd ± s.d. [2]: n.b. ^b

Molecule: CC(C)C[C@H](NC(=O)CNC(=O)[C@H](CCC(N)=O)NC(=O)[C@H](Cc1ccc(OP(=O)(O)O)cc1)NC(=O)[C@H](CC(C)C)NC(=O)CCCCCNC(=S)Nc1ccc2c(c1)C(=O)OC21c2ccc(O)cc2Oc2cc(O)ccc21)C(=O)N[C@@H](CO)C(N)=O [compound 14, FITC-NH-(CH2)5-CO-L-pY-Q-G-L-S-amide] ({FITC-Ahx}-L[pY]QGLS-NH2)
Kd ± s.d. [2]: n.b.

Molecule: CC(=O)NCCCCC(=O)N[C@@H](Cc1ccc(OP(=O)(O)O)cc1)C(=O)N[C@@H](CCC(N)=O)C(=O)NCC(=O)N[C@@H](CC(C)C)C(=O)N[C@@H](CO)C(N)=O [compound 15, Ac-NH-(CH2)4-CO-pY-Q-G-L-S-amide] (HELM PEPTIDE1{[ac].[O=C(CCCCN[*:1])[*:2]].[O=C([C@H](Cc1ccc(OP(=O)(O)O)cc1)N[*:1])[*:2]].Q.G.L.S.[am]}$$$$V2.0)
IC50 [1]: 158 ± 10 µM

Molecule: Ac-pY-Q-G-L-S-NHR, R = allyl, no N-allyl substitution (peptide 31)
IC50 [3]: 189 µM

Molecule: FITC-NH-(CH2)-CO-pY-Q-G-L-S-amide (YQGLS; not fully specified; FITC-NH-(CH2)-CO- on the N-terminus; phosphotyrosine at 1; C-terminal amide) [compound 5]
Kd ± s.d. [2]: n.b.

Other lines, results leading:

IC50 [3]: 165 µM
Molecule: Ac-pY-Q-G-L-S-NHR, R = homoallyl, no N-allyl substitution (peptide 35)

IC50 [3]: 112 µM
Molecule: Ac-pY-Q-G-L-S-amide (peptide)

Kd ± s.d. [2]: n.b.
Molecule: FITC-NH-(CH2) -CO-L-pY-Q-G-L-S-amide (LYQGLS; not fully specified; FITC-NH-(CH2)-CO- on the N-terminus; phosphotyrosine at 2; C-terminal amide) [compound 10]

Kd [4]: 7.6 µM
Kd [5]: 1.09 µM
Kd [6]: 8.6 µM
Kd [7]: 7.2 µM
Kd [8]: 8.9 µM
Kd [9]: 0.35 µM
Kd [10]: 4.7 µM
Kd [11]: 12.4 µM
Molecule: Shc SH2 domain protein (from UniProt P29353 480-583) (domain or fragment)

IC50 [12]: 248 µM
B1: Ac-pY-Q-G-L-amide (peptide)
peptide: YQGL
HELM: PEPTIDE1{[ac].[O=C([C@H](Cc1ccc(OP(=O)(O)O)cc1)N[*:1])[*:2]].Q.G.L.[am]}$$$$V2.0
SMILES: CC(=O)N[C@@H](Cc1ccc(OP(=O)(O)O)cc1)C(=O)N[C@@H](CCC(N)=O)C(=O)NCC(=O)N[C@@H](CC(C)C)C(N)=O

IC50 [12]: 91 µM
Molecule: Ac-[pY]QGL-{NH‑allyl} [Ac-pY-Q-G-L-NHR, R = allyl, no N-allyl substitution (peptide 38)]
